# The list is not random: actives were taken first. Their share in the collection is about 5.8%.
# IDH1 mut inh – IDH1 R132H (human) inhibition; O75874; IDH1 R132H reductase, diaphorase/resazurin fluorescence, 60 min; inhibition, % at 10 µM; actives 0.18% (n = 70,000); in the data active means inhibition above about 34%; inconclusive means no clear call, values can overlap the other calls; inactive means below about 11%;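 further: 0% = DMSO and 100% = no enzyme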
# Target sequence (O75874 whole entry R132H): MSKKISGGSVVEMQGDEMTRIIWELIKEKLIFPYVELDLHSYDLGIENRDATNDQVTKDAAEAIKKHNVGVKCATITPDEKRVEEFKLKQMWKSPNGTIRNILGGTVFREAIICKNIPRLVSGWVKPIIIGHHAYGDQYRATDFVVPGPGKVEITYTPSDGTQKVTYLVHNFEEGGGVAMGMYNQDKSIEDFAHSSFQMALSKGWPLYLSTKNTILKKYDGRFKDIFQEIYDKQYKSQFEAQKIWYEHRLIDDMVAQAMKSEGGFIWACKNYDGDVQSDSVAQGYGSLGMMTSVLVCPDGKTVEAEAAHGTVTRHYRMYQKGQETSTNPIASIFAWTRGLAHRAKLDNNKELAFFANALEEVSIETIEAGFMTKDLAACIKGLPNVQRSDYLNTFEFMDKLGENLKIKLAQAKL
# Pf Dd2 inh – inhibitors of Plasmodium falciparum Dd2 growth. actives 2.3% (n = 94,000). activity change, % at 10 µM. AID 1159554. P. falciparum Dd2 growth, SYBR Green, 72 h; hits give low values; in the data active means activity change below about -80%; inconclusive means no clear call, values can overlap the other calls
# T cruzi growth-1 – blocks T. cruzi growth in NIH3T3 culture; inhibition, % at 8.34 µM; actives 5.9% (n = 77,000); T. cruzi beta-gal in NIH3T3, GalScreen luminescence, 90 h;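 active means mean inhibition above about 93%, with at least 55% of replicates each passing it, limit read from the data, passing the limit was not always enough; inconclusive means only one of those two conditions holds; inactive means neither condition holds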
# GASC1 inh – blocks human GASC-1 (KDM4C) demethylase activity; inhibition, % at 12.5 µM; actives 0.15% (n = 96,000); GST-KDM4C 2-372, H3K9me3 peptide, LANCE TR-FRET; Q9H3R0;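 active means mean replicate inhibition above about 25%, with at least 55% of replicates also reaching it, limit read from the data, passing the limit was not always enough; inconclusive means only one of those two conditions met; inactive means neither condition met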
#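 Material: GST-tagged GASC-1 (JMJD2C) catalytic fragment, aa 2-372. Input: enzyme final amount 10 nM. Medium: HEPES buffer, pH 7.5, plus ascorbate. Reagent: H3K9me3 peptide substrate, Fe(II), 2-oxoglutarate. Doses: single dose. Times: reaction 30 min RT, detection step 1 h RT. Measured by: LANCE TR-FRET. Evaluation: Fall in 671/618 emission ratio as inhibition.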
# T cruzi growth-2 – Trypanosoma cruzi proliferation inhibition. T. cruzi beta-gal in NIH3T3, GalScreen luminescence, 90 h. shares compounds with T cruzi growth-1. actives 72% (n = 5,600). inhibition, % at 8.35 µM;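 active means mean replicate inhibition above about 95% and at least 55% of replicates individually reaching it, limit read from the data; inconclusive means only one of the two criteria is met; inactive means neither criterion is met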
# T cruzi growth-3 – Trypanosoma cruzi proliferation inhibition; shares compounds with T cruzi growth-1; T. cruzi beta-gal in NIH3T3, GalScreen luminescence, 90 h; inhibition, % at 2.09 µM; actives 21% (n = 5,600);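 active means mean inhibition above about 95%, with at least 55% of replicates also reaching it, limit read from the data; inconclusive means meets just one of the two conditions; inactive means meets neither condition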;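 further: plate controls were neutral control median for no effect and positive control median for full effect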
# NIH3T3 tox – kills mouse NIH/3T3 fibroblasts; shares compounds with T cruzi growth-1; NIH/3T3 viability, CellTiter-Glo ATP luminescence, 90 h; cytotoxicity (signal decrease), % at 8.35 µM; actives 14% (n = 5,600); AID 651742;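 active means mean signal decrease across replicates above about 35% based on untreated-well scatter, with enough replicates individually passing, limit read from the data; inconclusive means no rule stated though some were filed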;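 further: 0% = median of neutral control wells and 100% = median of positive control wells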
# NIH3T3 tox 2 – kills mouse NIH/3T3 fibroblasts; shares compounds with T cruzi growth-1; NIH/3T3 viability, CellTiter-Glo ATP luminescence, 90 h; inhibition, % at 24.9 µM; actives 56% (n = 5,600);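 active means mean loss of cell viability signal at or above a set limit, and enough replicates individually reaching it; inconclusive means meets only the mean limit or only the replicate share; inactive means meets neither condition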;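 further: 0% = median of neutral control wells and 100% = median of positive control wells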
# The depositor's hits bear a star; ? = inconclusive; / = no result shown.
SMILES,IDH1 mut inh,Pf Dd2 inh,T cruzi growth-1,GASC1 inh,T cruzi growth-2,T cruzi growth-3,NIH3T3 tox,NIH3T3 tox 2
Cc1ccc(S(=O)(=O)NC(C)C(=O)Nc2ccc(I)cc2)cc1 (stereo not given),0,/,/,/,/,/,/,/
CCOC(=O)c1c(C)sc2c(C)c(C)[nH]c12,-4,/,/,/,/,/,/,/
COc1cccc(S(=O)(=O)N2C[C@H](O)COC[C@H]3O[C@@H](CC(=O)N4CCOCC4)CC[C@@H]32)c1,/,0,?,0,13,14,11,1
CCC(=O)N(C)C[C@@H]1Oc2cc(C#CCC3CCCC3)ccc2S(=O)(=O)N([C@@H](C)CO)C[C@H]1C,0,-56,129*,-6,109*,77,9,104*
N#C[C@@H]1[C@@H](c2ccc(-c3cncnc3)cc2)[C@H](CO)N1C(=O)C1CCC1,/,6,103*,-2,77,41,3,2
Cc1ccc(S(=O)(=O)Nc2ccc3c(c2)C(=O)N([C@H](C)CO)C[C@H](C)[C@H](CN(C)C(=O)Nc2ccccc2)OCCCC[C@H](C)O3)cc1,2,-31,100*,0,109*,43,-11,-5
Cc1sc(NC(=O)COc2ccccc2C(C)C)c(C(N)=O)c1C,0,/,/,/,/,/,/,/
C[C@@H]1CN([C@H](C)CO)C(=O)c2cc(NS(C)(=O)=O)ccc2O[C@@H](C)CCCCO[C@@H]1CN(C)Cc1ccc(C(F)(F)F)cc1,-3,-52,67,-1,/,/,/,/
O=C(C[C@H]1CC[C@H]2[C@@H](COC[C@H](O)CN2Cc2ccc3c(c2)OCO3)O1)Nc1ccc(-c2ccccc2)cc1,/,-7,104*,0,98*,52,27,57*
CCOC(=O)c1sc(NC(=O)C(C)(C)Oc2ccc(Cl)cc2)c(C#N)c1C,1,/,/,/,/,/,/,/
C/C=C/c1ccc2c(c1)O[C@H](CN(C)S(=O)(=O)c1ccccc1OC)[C@@H](C)CN([C@H](C)CO)S2(=O)=O,-6,-56,117*,-2,106*,86,39*,?
CCCC#Cc1ccc([C@@H]2[C@H]3CN(Cc4ccncc4)CCCCN3[C@H]2CO)cc1,/,-70,?,2,96*,17,37*,106*
COc1ccc(CN(C)C[C@@H]2OCCCC[C@H](C)Oc3ccc(NC(=O)c4ccccc4)cc3C(=O)N([C@H](C)CO)C[C@@H]2C)cc1,/,-36,61,-3,/,/,/,/
COc1ccc(S(=O)(=O)N(C)C[C@H]2Oc3cc(C#CC4CC4)ccc3S(=O)(=O)N([C@H](C)CO)C[C@@H]2C)cc1,/,-54,106*,1,103*,52,22,50*
C[C@H](CO)N1C[C@H](C)[C@@H](CN(C)CC2CCCCC2)Oc2c(NS(=O)(=O)c3cn(C)cn3)cccc2C1=O,/,14,103*,13,51,16,11,8
COc1cccc(OCC(=O)Nc2cc([N+](=O)[O-])ccc2OC)c1,0,/,/,/,/,/,/,/
C[C@@H]1CN([C@@H](C)CO)C(=O)c2cc(-c3cncnc3)cnc2O[C@H]1CN(C)C(=O)Nc1ccc2c(c1)OCO2,3,49,98*,0,46,18,11,13
C[C@H](CO)N1C[C@H](C)[C@H](CN(C)Cc2ccc(C(F)(F)F)cc2)Oc2ccc(NS(=O)(=O)c3ccccc3)cc2C1=O,0,0,104*,-1,76,70,-9,11
COc1ccc(S(=O)(=O)N(C)C[C@H]2OCCCC[C@H](C)Oc3ccc(NS(=O)(=O)c4ccc(C)cc4)cc3C(=O)N([C@@H](C)CO)C[C@@H]2C)cc1,-7,-68,?,1,101*,78,7,-2
Cc1ccc(S(=O)(=O)N(C)C[C@H]2OCCCC[C@@H](C)Oc3ccc(NC(=O)Nc4ccc(C(F)(F)F)cc4)cc3C(=O)N([C@@H](C)CO)C[C@@H]2C)cc1,/,-79,/,0,/,/,/,/
C[C@@H]1CN([C@@H](C)CO)C(=O)Cc2cc(NC(=O)Nc3ccc(F)cc3)ccc2O[C@@H]1CN(C)Cc1ccncc1,18,-9,76,/,/,/,/,/
O=C(c1ccc2c(c1)OCO2)N1CCCCN2[C@H](C1)[C@H](c1ccc(-c3ccccc3)cc1)[C@@H]2CO,/,-14,57,0,/,/,/,/
C[C@H]1CN([C@@H](C)CO)S(=O)(=O)c2ccc(Br)cc2O[C@@H]1CN(C)Cc1cccc(F)c1,/,-30,?,3,99*,65,32,103*
O=C(C[C@H]1CC[C@@H]2[C@H](COC[C@H](O)CN2Cc2ccc(Oc3ccccc3)cc2)O1)Nc1nccs1,/,-31,133*,2,103*,34,1,52*
Cc1ccc(S(=O)(=O)Nc2ccc3c(c2)C(=O)N([C@@H](C)CO)C[C@@H](C)[C@@H](CN(C)C(=O)Nc2ccc(F)cc2)OCCCC[C@H](C)O3)cc1,1,-72,-2,0,/,/,/,/
SMILES,IDH1 mut inh,Pf Dd2 inh,T cruzi growth-1,GASC1 inh,T cruzi growth-2,T cruzi growth-3,NIH3T3 tox,NIH3T3 tox 2
CC1=CC(C)(C)N2C(=O)C(=O)c3cc(OC(=O)CN4C(=O)c5cccc6cccc(c56)C4=O)cc1c32,2,/,/,/,/,/,/,/
CCCC#Cc1ccc2c(c1)O[C@@H](CN(C)S(C)(=O)=O)[C@@H](C)CN([C@@H](C)CO)S2(=O)=O,-2,-1,101*,-1,?,?,32,58*
C[C@@H]1CN([C@@H](C)CO)S(=O)(=O)c2ccc(C#Cc3ccccn3)cc2O[C@@H]1CN(C)C,0,22,/,0,/,/,/,/
COCC#Cc1ccc([C@@H]2[C@@H](CO)N3CCCCN(C(=O)CN(C)C)C[C@H]23)cc1,/,15,106*,-1,76,-17,-6,2
O=C(c1ccccc1)N1CC[C@@H]2[C@@H](CO)Nc3ccc(C#Cc4ccccc4F)cc3[C@@H]21,/,-53,101*,1,106*,71,-5,96*
C[C@@H]1CN([C@H](C)CO)C(=O)c2cc(NC(=O)Nc3ccccc3)ccc2O[C@H]1CN(C)Cc1ccc(C(F)(F)F)cc1,0,-22,16,1,/,/,/,/
O=C(Nc1ccccc1)N1CCCCN2[C@H](CO)[C@H](c3ccc(-c4ccncc4)cc3)[C@H]2C1,/,-13,96*,-1,94,65,-27,-4
C[C@@H]1CN([C@@H](C)CO)C(=O)c2cc(C#Cc3ccccn3)cnc2O[C@H]1CN(C)Cc1ccncc1,0,22,?,0,108*,56,17,17

# Screening data (PubChem BioAssay)
